What all share (assay type): functional
One assay concerns Pseudomonas aeruginosa. In words: Antibacterial activity against Pseudomonas aeruginosa at 20 mg/mL by agar diffusion method. Put shortly:
(§1)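 Agar diffusion assay with test solutions at 20 mg/mL in DMSO, run alongside tetracycline as reference. Read-out is the diameter of the inhibition zone in mm, reported as an average.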

The next assay concerns Staphylococcus aureus. In words: Antibacterial activity against Staphylococcus aureus at 20 mg/mL by agar diffusion method. An outline of the steps: as §1
The test system of a further assay is Enterococcus faecalis. Description: Antibacterial activity against Streptococcus faecalis at 20 mg/mL by agar diffusion method. Put shortly:
as §1

Another assay concerns Escherichia coli. In words: Antibacterial activity against Escherichia coli at 20 mg/mL by agar diffusion method. An outline of the steps:
as §1

For the molecule `COc1ccccc1Cc1cc(-c2ccc(Cl)cc2)n[nH]/c1=N/N=C/c1ccc(OCCOc2ccc(C=O)cc2OC)c(OC)c1`, the diameter of the inhibition zone (DIZ) in the assay with Pseudomonas aeruginosa was determined as 13 mm; in the assay with Staphylococcus aureus, 12 mm; in the assay with Enterococcus faecalis it was 12 mm; in the assay with Escherichia coli it was 13 mm.

As to `COc1ccccc1Cc1cc(-c2ccccc2)n[nH]/c1=N/N=C/c1ccc(OCCOc2ccc(C=O)cc2)cc1`, the diameter of the inhibition zone (DIZ) with Pseudomonas aeruginosa was 13 mm; in the assay on Staphylococcus aureus, 14 mm; in the assay with Enterococcus faecalis, 12 mm; with Escherichia coli, 12 mm.

As to `COc1ccc(-c2cc(Cc3ccccc3OC)/c(=N/N=C/c3ccc(OC(C)=O)c(OC)c3)[nH]n2)cc1`, the diameter of the inhibition zone (DIZ) with Pseudomonas aeruginosa was 12 mm; in the assay on Staphylococcus aureus it was 14 mm; in the assay with Enterococcus faecalis, 13 mm; with Escherichia coli, 15 mm.

For `COc1ccc(-c2cc(Cc3ccccc3OC)/c(=N/N=C(\c3ccccc3)c3ccccc3C(=O)O)[nH]n2)cc1`, the diameter of the inhibition zone (DIZ) stood at 17 mm with Pseudomonas aeruginosa, 18 mm in the assay with Staphylococcus aureus, 17 mm with Enterococcus faecalis and 16 mm with Escherichia coli.

Regarding `COc1ccc(-c2cc(Cc3ccccc3OC)/c(=N/N=C/c3ccc(O)c(OC)c3)[nH]n2)cc1`, the diameter of the inhibition zone (DIZ) with Pseudomonas aeruginosa was 13 mm; with Staphylococcus aureus, 12 mm; in the assay with Enterococcus faecalis it was 12 mm; in the assay with Escherichia coli, 12 mm.

Turning to `COc1ccc(-c2cc(Cc3ccccc3OC)/c(=N/N=C/C(O)C(O)C(O)CO)[nH]n2)cc1` (configuration not stated), the diameter of the inhibition zone (DIZ) in the assay on Pseudomonas aeruginosa came out at 11 mm; with Staphylococcus aureus, 12 mm; with Enterococcus faecalis it was 12 mm; in the assay on Escherichia coli, 12 mm.

As for `COc1ccccc1Cc1cc(-c2ccccc2)n[nH]/c1=N\N=C(C)C`, the diameter of the inhibition zone (DIZ) with Pseudomonas aeruginosa came to 15 mm; in the assay on Staphylococcus aureus, 16 mm; with Enterococcus faecalis, 16 mm; in the assay with Escherichia coli it was 15 mm.

Turning to `COc1ccccc1Cc1cc(-c2ccc(C)cc2)n[nH]/c1=N/N=C/C(OC(C)=O)C(OC(C)=O)C(COC(C)=O)OC(C)=O` (configuration not stated), the diameter of the inhibition zone (DIZ) stood at 12 mm with Pseudomonas aeruginosa, 13 mm in the assay with Staphylococcus aureus, 13 mm in the assay with Enterococcus faecalis and 13 mm in the assay with Escherichia coli.

For `COc1ccccc1Cc1cc(-c2ccc(C)cc2)n[nH]\c1=N/N=C(C)/C(C)=N/N=c1/[nH]nc(-c2ccc(C)cc2)cc1Cc1ccccc1OC`, the diameter of the inhibition zone (DIZ) came to 14 mm with Pseudomonas aeruginosa, 14 mm with Staphylococcus aureus, 13 mm in the assay with Enterococcus faecalis and 13 mm with Escherichia coli.

With `COc1ccc(-c2cc(Cc3ccccc3OC)/c(=N\N=C\C(OC(C)=O)C(OC(C)=O)C(OC(C)=O)C(COC(C)=O)OC(C)=O)[nH]n2)cc1` (configuration not stated), the diameter of the inhibition zone (DIZ) with Pseudomonas aeruginosa was determined as 13 mm; in the assay with Staphylococcus aureus, 13 mm; with Enterococcus faecalis, 14 mm; in the assay with Escherichia coli, 14 mm.

For `COc1ccccc1Cc1cc(-c2ccccc2)n[nH]/c1=N/N=C/c1cc(OC)c(OCCOc2c(OC)cc(C=O)cc2OC)c(OC)c1`, the diameter of the inhibition zone (DIZ) was determined as 14 mm in the assay with Pseudomonas aeruginosa, 14 mm in the assay on Staphylococcus aureus, 13 mm in the assay with Enterococcus faecalis and 12 mm with Escherichia coli.

For `COc1ccccc1Cc1cc(-c2ccccc2)n[nH]/c1=N\N=C(c1ccccc1)c1ccccc1`, the diameter of the inhibition zone (DIZ) stood at 13 mm with Pseudomonas aeruginosa, 13 mm with Staphylococcus aureus, 13 mm in the assay with Enterococcus faecalis and 12 mm in the assay on Escherichia coli.

With `COc1ccc(-c2cc(Cc3ccccc3OC)/c(=N\N=C\c3ccc(OCCOc4ccc(C=O)cc4OC)c(OC)c3)[nH]n2)cc1`, the diameter of the inhibition zone (DIZ) with Pseudomonas aeruginosa is 10 mm; in the assay with Staphylococcus aureus, 10 mm; in the assay on Enterococcus faecalis, 10 mm; in the assay with Escherichia coli, 11 mm.

`COc1ccccc1Cc1cc(-c2ccccc2)n[nH]/c1=N\N=C(/C)c1ccccc1`: the diameter of the inhibition zone (DIZ) in the assay with Pseudomonas aeruginosa is 12 mm; in the assay with Staphylococcus aureus, 13 mm; in the assay on Enterococcus faecalis, 13 mm; in the assay on Escherichia coli, 12 mm.

For `COc1ccccc1Cc1cc(-c2ccc(Cl)cc2)n[nH]/c1=N\N=C\C(O)C(O)C(O)CO` (configuration not stated), the diameter of the inhibition zone (DIZ) with Pseudomonas aeruginosa came out at 15 mm; with Staphylococcus aureus, 16 mm; in the assay on Enterococcus faecalis it was 17 mm; in the assay with Escherichia coli, 16 mm.

Consider `COc1ccc(-c2cc(Cc3ccccc3OC)/c(=N/N=C(\C)C(C)=O)[nH]n2)cc1`, for which the diameter of the inhibition zone (DIZ) with Pseudomonas aeruginosa, in the assay with Staphylococcus aureus, with Enterococcus faecalis and in the assay on Escherichia coli was 13 mm throughout.

Regarding `COc1ccc(-c2cc(Cc3ccccc3OC)/c(=N/N=C/C(O)C(O)C(O)C(O)CO)[nH]n2)cc1` (configuration not stated), the diameter of the inhibition zone (DIZ) in the assay with Pseudomonas aeruginosa turned out to be 14 mm; in the assay on Staphylococcus aureus it was 16 mm; in the assay with Enterococcus faecalis it was 15 mm; in the assay with Escherichia coli, 15 mm.

As to `CN(C)[C@@H]1C(O)=C(C(N)=O)C(=O)[C@@]2(O)C(O)=C3C(=O)c4c(O)cccc4[C@@](C)(O)[C@H]3C[C@@H]12` [TETRACYCLINE], the diameter of the inhibition zone (DIZ) came to 24 mm in the assay with Pseudomonas aeruginosa, 20 mm in the assay with Staphylococcus aureus, 26 mm in the assay with Enterococcus faecalis and 22 mm in the assay on Escherichia coli.
